{"source": "ChEMBL document CHEMBL4028903", "about": "(J Med Chem, 2017)", "key": {"Rattus norvegicus": {"system": "Rattus norvegicus", "assay": "In vivo agonist activity at FXR in po dosed Sprague-Dawley rat assessed as induction of SHP mRNA level in ileum administered as single dose measured 7 hrs post dose by qPCR analysis", "format": "functional, organism-based"}, "[1]": {"assay": "Volume of distribution at steady state in dog at 0.5 mg/kg, iv or 2 mg/kg, po administered via gavage by LC-MS/MS analysis", "format": "ADME, organism-based, Canis lupus familiaris", "details": "in vivo, read-out: Vdss", "outline": "(§1)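 IV dosing used a solution in 75% PEG300:25% D5W for mouse and rat, and a solution in 20% PEG300, 5% solutol, 75% carbonate buffer pH 8 for dog. PO dosing used a suspension in 0.5% methylcellulose, 0.5% Tween80, 99% water for all three species.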"}, "[2]": {"assay": "Terminal half life in rat at 3 mg/kg, iv by LC-MS/MS analysis", "format": "ADME, organism-based", "details": "in vivo, read-out: beta t1/2 (converted)", "outline": "(§2)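 Rats were dosed IV as a solution in 75% PEG300:25% D5W, or orally as a suspension in 0.5% methylcellulose, 0.5% Tween80 and 99% water.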"}, "[3]": {"assay": "Volume of distribution at steady state in mouse at 5 mg/kg, iv or 10 mg/kg, po administered via gavage by LC-MS/MS analysis", "format": "ADME, organism-based", "details": "in vivo, read-out: Vdss", "outline": "as §1"}, "[4]": {"assay": "AUC (0 to 24 hrs) in Sprague-Dawley rat at 0.03 mg/kg, po qd administered via gavage measured on day 1 by LC-MS/MS analysis", "format": "ADME, organism-based", "set-up": "time < 24 hr, dose 0.03 mg/kg, route oral", "details": "in vivo"}, "[5]": {"assay": "Drug uptake in Sprague-Dawley rat plasma at 0.01 mg/kg, po qd administered via gavage measured 7 hrs post last dose on day 14 by LC-MS/MS analysis", "format": "ADME, organism-based"}, "[6]": {"assay": "Oral bioavailability in mouse at 10 mg/kg administered via gavage by LC-MS/MS analysis", "format": "ADME, organism-based", "details": "in vivo", "outline": "as §1"}, "[7]": {"molecular_target": "T1, Bile acid receptor (Rattus norvegicus) (UniProt Q62735)", "T1 sequence (whole entry)": "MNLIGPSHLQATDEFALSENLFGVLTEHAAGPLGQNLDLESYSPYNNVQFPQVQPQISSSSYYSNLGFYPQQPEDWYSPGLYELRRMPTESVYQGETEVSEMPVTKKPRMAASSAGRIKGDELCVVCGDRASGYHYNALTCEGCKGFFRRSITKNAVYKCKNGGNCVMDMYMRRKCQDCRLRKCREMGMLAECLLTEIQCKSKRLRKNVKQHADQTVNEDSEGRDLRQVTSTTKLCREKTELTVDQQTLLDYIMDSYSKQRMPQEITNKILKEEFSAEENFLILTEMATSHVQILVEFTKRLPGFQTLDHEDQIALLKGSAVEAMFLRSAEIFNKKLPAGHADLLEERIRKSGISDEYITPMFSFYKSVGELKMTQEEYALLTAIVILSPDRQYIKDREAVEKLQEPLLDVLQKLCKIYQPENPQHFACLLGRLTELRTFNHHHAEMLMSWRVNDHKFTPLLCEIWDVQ", "assay": "Agonist activity at FXR in rat primary hepatocytes assessed as induction of SHP mRNA level after 24 hrs by qPCR analysis", "format": "cell-based"}, "[8]": {"molecular_target": "T2, G-protein coupled bile acid receptor 1 (Mus musculus, UniProt Q80SS6)", "T2 sequence (Q80SS6 whole entry)": "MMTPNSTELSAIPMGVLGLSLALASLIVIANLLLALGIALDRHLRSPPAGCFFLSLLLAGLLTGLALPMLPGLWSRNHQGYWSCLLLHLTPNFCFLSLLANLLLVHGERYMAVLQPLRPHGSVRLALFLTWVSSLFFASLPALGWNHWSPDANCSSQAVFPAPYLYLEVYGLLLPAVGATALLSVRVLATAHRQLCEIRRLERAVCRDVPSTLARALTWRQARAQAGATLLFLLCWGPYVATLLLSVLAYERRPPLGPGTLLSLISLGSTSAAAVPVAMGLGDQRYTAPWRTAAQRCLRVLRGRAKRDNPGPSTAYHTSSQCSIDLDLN", "assay": "Agonist activity at mouse TGR5"}, "[9]": {"assay": "AUC in dog at 2 mg/kg, po administered via gavage by LC-MS/MS analysis", "format": "ADME, organism-based, Canis lupus familiaris", "details": "in vivo", "outline": "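Single oral dose given as a suspension in 0.5% methylcellulose, 0.5% Tween80 and 99% water. Doses were 10 mg/kg in mouse, 1 mg/kg in rat and 2 mg/kg in dog.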"}, "[10]": {"assay": "Drug uptake in Sprague-Dawley rat plasma at 0.3 mg/kg, po qd administered via gavage measured 7 hrs post last dose on day 14 by LC-MS/MS analysis", "format": "ADME, organism-based"}, "[11]": {"assay": "AUC (0 to 24 hrs) in Sprague-Dawley rat at 0.01 mg/kg, po qd administered via gavage measured on day 11 by LC-MS/MS analysis", "format": "ADME, organism-based", "set-up": "dose 0.01 mg/kg, time < 24 hr, route oral", "details": "in vivo"}, "[12]": {"assay": "Half life in dog at 0.5 mg/kg, iv by LC-MS/MS analysis", "format": "ADME, organism-based, Canis lupus familiaris", "details": "in vivo", "outline": "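Single IV dose given as a solution. Mouse and rat received it in 75% PEG300:25% D5W. Dog received it in 20% PEG300, 5% solutol and 75% carbonate buffer pH = 8. Plasma was sampled for PK parameters.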"}, "[13]": {"assay": "Clearance in rat at 3 mg/kg, iv by LC-MS/MS analysis", "format": "ADME, organism-based", "details": "in vivo", "outline": "as §2"}, "[14]": {"assay": "Drug uptake in Sprague-Dawley rat plasma at 3 mg/kg, po qd administered via gavage measured 1 hr post last dose on day 14 by LC-MS/MS analysis", "format": "ADME, organism-based"}, "[15]": {"assay": "Drug uptake in Sprague-Dawley rat liver at 3 mg/kg, po qd administered via gavage measured 1 hr post last dose on day 14 by LC-MS/MS analysis", "format": "ADME, organism-based", "details": "read-out: Drug uptake", "outline": "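Drug concentration in liver was quantified from tissue homogenates, so these are total levels. Unbound liver concentration was not determined.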"}}, "data": [{"compound": "O=C(O)c1cc(F)c2nc(N3C4CCC3CC(OCc3c(-c5ccccc5OC(F)(F)F)noc3C3CC3)C4)sc2c1", "note": "(stereo unspecified)", "values": [{"measurement": "Activity", "setting": "Rattus norvegicus", "result": "Dose-dependent effect"}, {"measurement": "Vd", "setting": "[1]", "result": 0.46, "unit": "L/kg"}, {"measurement": "half-life", "setting": "[2]", "result": 3.7, "unit": "h"}, {"measurement": "Vd", "setting": "[3]", "result": 0.7, "unit": "L/kg"}, {"measurement": "AUC(0-t) at 24 h", "setting": "[4]", "result": 0.015, "unit": "µM·h"}, {"measurement": "concentration at 7 h", "setting": "[5]", "result": 0.31, "unit": "nM"}, {"measurement": "bioavailability", "setting": "[6]", "result": 9.2, "unit": "%"}, {"measurement": "Activity", "setting": "[7]", "result": "Dose-dependent effect"}, {"measurement": "EC50", "setting": "[8]", "result": "> 10", "unit": "µM"}, {"measurement": "AUC", "setting": "[9]", "result": 3.66, "unit": "µM·h"}, {"measurement": "concentration at 7 h", "setting": "[10]", "result": 13.8, "unit": "nM"}, {"measurement": "AUC at 24 h", "setting": "[11]", "result": 0.005, "unit": "µM·h"}, {"measurement": "half-life", "setting": "[12]", "result": 7.4, "unit": "h"}, {"measurement": "clearance", "setting": "[13]", "result": "9 to 9.3", "unit": "mL/min/kg"}, {"measurement": "concentration at 1 h", "setting": "[14]", "result": 62.6, "unit": "nM"}, {"measurement": "concentration at 1 h", "setting": "[15]", "result": 872, "unit": "nM"}]}]}
